The text below walks through data of PubChem BioAssay.

Molecules are shown by their SMILES. Activity calls are given as the source filed them.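 How the source made its calls, unless noted: active means viability at or below 30% in both replicate assays; inconclusive means viability at or below 30% in just one of the two assays; inactive means the rest.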

Experiment [1] can be described thus: reducers of endogenous Her2 protein level, primary screen, SKBR3 breast tumor cells, AlphaScreen, ATP viability (AID 461;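 active means Her2 level under about 52% in both replicate screens, with viability over 70% of control, limit read from the data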;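 on Her2 level: lower value means less Her2 protein in the cells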;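 on viability: percent of carrier control wells set as 100% viability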). Conditions: 18-24 h, measured here: SKBR3 viability, ATP luminescence, at 10 µM. On the technique in general: In Alpha technology, singlet oxygen from a donor bead excites a nearby acceptor bead.
Experiment [2] has as its target Receptor tyrosine-protein kinase erbB-2 (Homo sapiens) (UniProt P04626). The description is as above. Conditions: 18-24 h, at 10 µM, stronger effect = lower value.
The nature of experiment [3]: SK-BR-3 cell growth inhibitors, pilot screen, 24 h, human (AID 572;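 active means viability at or below 10% of carrier control in both of two separate runs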;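 further: compound exposure lasted between 18 and 24 h rather than exactly 24 h; 100% = carrier-treated control wells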). As to conditions: SK-BR-3 viability, CellTiter-Glo luminescence, at 10 µM, stronger effect = lower value.
Experiment [4] is described as follows: HUVEC growth inhibition – cell-based, human, primary screen (AID 575).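 Further: 100% = median of untreated cell wells with 0.1% DMSO on each plate.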 Conditions: HUVEC proliferation, CellTiter-Glo luminescence, 72 h; at 10 µM; stronger effect = lower value. In a few lines: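 system = HUVEC primary cells | amount = 1250 cells/well | buffer or medium = supplemented EBM, 2% fetal bovine serum | dosing = single-point 10 µM, DMSO 0.1% final | times = 72 h compound incubation | detection = CTG luminescence | read-out = % viability relative to median vehicle-well signal on each plate | control set = vehicle and MePR control wells | format = collagen-coated 384-well format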

A short description of experiment [5]: growth inhibitors of H69AR lung tumor, primary screen, human, duplicate replicates (AID 580;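 active means viability at or under a set limit in both replicates, limit being median viability minus 3 SD, cut at about 48% in these data, passing the limit was not always enough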;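 further: 100% = mean luminescence of untreated wells and 0% = no signal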). As to conditions: H69AR lung tumor cells viability, ATP luminescence, 72 h; at 10 µM; stronger effect = lower value.
Experiment [6] in a line: reversal of MRP1-mediated doxorubicin resistance, pilot screen, H69AR cells, doxorubicin co-treatment (AID 601;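 active means viability loss from added drug above about 55%, and viability with drug at most 40%, in both replicates, limit read from the data, passing the limit was not always enough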). Conditions: CellTiter-Glo, 72 h, at 10 µM; for differential viability (reversal): stronger effect = higher value. On the technique in general: ATP-based viability assays read luminescence as a measure of living cells.
A short description of experiment [7]: 384-well plate pilot, post-Golgi transport modulator project, inhibition of yeast transport mutant growth (AID 636; in the data active means inhibition above about 31%). Conditions: absorbance 615 nm, about 18 h, stronger effect = higher value.
Experiment [8] is described as follows: growth suppression of yeast trafficking mutant, preliminary HTS, modulators of trafficking downstream of Golgi apparatus project, 1536-format plate, OD 615 nm (AID 637; in the data active means inhibition above about 30%). Conditions: yeast transport mutant growth, absorbance 615 nm, 18 h; stronger effect = higher value.
Setting [9] is: H69AR cells + 2 uM doxorubicin, measured here: viability with 2 uM doxorubicin, stronger effect = lower value.
Where [10] appears, read: H69AR cells, compound alone cytotoxicity.

Sequence of Receptor tyrosine-protein kinase erbB-2 (Homo sapiens) (P04626 whole entry, looked up): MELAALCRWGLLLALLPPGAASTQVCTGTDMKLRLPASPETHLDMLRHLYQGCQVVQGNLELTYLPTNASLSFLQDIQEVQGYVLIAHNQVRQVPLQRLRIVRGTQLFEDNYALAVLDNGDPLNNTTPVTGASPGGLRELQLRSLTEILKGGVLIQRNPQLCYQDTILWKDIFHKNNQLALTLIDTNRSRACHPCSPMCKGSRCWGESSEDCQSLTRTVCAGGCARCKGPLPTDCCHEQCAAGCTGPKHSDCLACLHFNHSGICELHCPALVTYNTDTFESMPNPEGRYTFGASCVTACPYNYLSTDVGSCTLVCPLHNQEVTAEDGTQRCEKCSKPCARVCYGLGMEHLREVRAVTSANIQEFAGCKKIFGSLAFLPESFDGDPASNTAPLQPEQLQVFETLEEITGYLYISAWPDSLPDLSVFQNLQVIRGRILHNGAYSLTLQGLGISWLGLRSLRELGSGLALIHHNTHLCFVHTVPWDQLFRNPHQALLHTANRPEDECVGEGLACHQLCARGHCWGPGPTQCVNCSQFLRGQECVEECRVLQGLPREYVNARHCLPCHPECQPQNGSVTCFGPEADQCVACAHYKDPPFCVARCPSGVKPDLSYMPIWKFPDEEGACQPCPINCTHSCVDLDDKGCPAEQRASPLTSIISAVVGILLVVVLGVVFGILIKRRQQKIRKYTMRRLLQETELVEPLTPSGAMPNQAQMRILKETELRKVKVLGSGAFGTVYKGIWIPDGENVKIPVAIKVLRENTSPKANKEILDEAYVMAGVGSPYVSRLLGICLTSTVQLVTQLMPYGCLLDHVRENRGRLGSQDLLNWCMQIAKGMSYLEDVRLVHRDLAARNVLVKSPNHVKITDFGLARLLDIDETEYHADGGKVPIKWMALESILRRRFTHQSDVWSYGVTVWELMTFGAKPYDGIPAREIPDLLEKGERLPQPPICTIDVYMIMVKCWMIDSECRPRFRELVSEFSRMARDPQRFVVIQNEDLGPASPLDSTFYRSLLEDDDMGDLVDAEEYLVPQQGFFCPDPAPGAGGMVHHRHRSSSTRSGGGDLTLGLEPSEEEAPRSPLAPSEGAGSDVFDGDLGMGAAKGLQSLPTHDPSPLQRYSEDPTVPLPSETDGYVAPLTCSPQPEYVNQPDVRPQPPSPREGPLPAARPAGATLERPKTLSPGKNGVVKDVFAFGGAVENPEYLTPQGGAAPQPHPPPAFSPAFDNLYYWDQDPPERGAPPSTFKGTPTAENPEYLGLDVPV

Turning to `O=c1c2ccccc2nc(SCc2cn3ccsc3n2)n1-c1ccc(F)cc1`, the viability (as a rule, a read-out of living cells in per cent, often relative to untreated cells) in experiment [1] was 73%; in experiment [3] it was 73% (inactive); in experiment [4] it was 64.6% (inactive); in experiment [5], 102% (inactive); in experiment [6] (setting [9]), 115%; in experiment [6] (setting [10]), 102%. Further, in experiment [2], the Her2 level is 102% (inactive). The differential viability (reversal) in experiment [6] (H69AR cells + 2 uM doxorubicin) was -13.3% (inactive). Moreover, the inhibition (usually the change of the read-out against control, counted positive when it falls) was -6.44% (inactive) in experiment [7] and 1.43% (inactive) in experiment [8].
Consider `Cc1ccc(CNC(=O)C2CCN(S(=O)(=O)c3cccs3)CC2)o1`, for which the viability in experiment [1] was 138%; in experiment [3] it was 138% (inactive); in experiment [4], 89.5% (inactive); in experiment [5], 81% (inactive); in experiment [6] (setting [9]) it was 74.6%; in experiment [6] (setting [10]), 81%. Further, the Her2 level in experiment [2] was 87% (inactive). The differential viability (reversal) in experiment [6] (H69AR cells + 2 uM doxorubicin) was 6.39% (inactive). Besides, the inhibition was -4.68% (inactive) in experiment [7] and 4.76% (inactive) in experiment [8].
For `O=C(Nc1ccc(S(=O)(=O)N2CCc3ccccc32)cc1)c1ccc2c(c1)OCO2`, the viability is 77% in experiment [1]; 77% (inactive) in experiment [3]; 76.7% (inactive) in experiment [4]; 103% (inactive) in experiment [5]; 100% in experiment [6] (setting [9]); 103% in experiment [6] (setting [10]). The Her2 level in experiment [2] is 75.5% (inactive). Also, the differential viability (reversal) in experiment [6] (H69AR cells + 2 uM doxorubicin) is 2.24% (inactive). For the same molecule, the results for the inhibition in experiment [7] and in experiment [8] were 3.51% (inactive) and -8.73% (inactive), respectively.
Take `COC(=O)c1cc2ccsc2n1CC(=O)N(C)c1ccccc1`: the viability is 89.5% in experiment [1]; 89.5% (inactive) in experiment [3]; 90.2% (inactive) in experiment [4]; 84.2% (inactive) in experiment [5]; 84% in experiment [6] (setting [9]); 84.2% in experiment [6] (setting [10]). Moreover, the Her2 level in experiment [2] was 94.5% (inactive). Further, in experiment [6] (H69AR cells + 2 uM doxorubicin), the differential viability (reversal) was 0.29% (inactive). Further, the inhibition was 0.26% (inactive) in experiment [7] and -1.83% (inactive) in experiment [8].
With `CCOc1ccccc1C1CC(=O)Nc2cc3c(cc21)OCO3` (stereo not given), the viability in experiment [1] is 110%; in experiment [3] it was 110% (inactive); in experiment [4], 31% (inactive); in experiment [5], 23.7% (active); in experiment [6] (setting [9]), 60.9%; in experiment [6] (setting [10]) it was 23.7%. Besides, the Her2 level in experiment [2] is 83.5% (inactive). Also, the differential viability (reversal) in experiment [6] (H69AR cells + 2 uM doxorubicin) was -37.2% (inactive). The inhibition in experiment [7] was -4.61% (inactive); in experiment [8], 8.17% (inactive).
On to `Cc1nnc(SC(=O)N2c3ccccc3Sc3ccccc32)s1`, for which the viability in experiment [1] is 114%; in experiment [3], 114% (inactive); in experiment [4] it was 13.2% (active); in experiment [5], 1.79% (active); in experiment [6] (setting [9]), 1.69%; in experiment [6] (setting [10]) it was 1.79%. Moreover, the Her2 level in experiment [2] is 6.5% (active). Further, the differential viability (reversal) in experiment [6] (H69AR cells + 2 uM doxorubicin) was 0.105% (inactive). Further, the inhibition is 54% (active) in experiment [7] and 8.67% (inactive) in experiment [8].
Take `Cc1ccccc1OCc1nc2ccccc2c(=O)n1/N=C/c1ccco1`: the viability in experiment [1] is 102%; in experiment [3], 102% (inactive); in experiment [4], 71% (inactive); in experiment [5], 104% (inactive); in experiment [6] (setting [9]), 95.3%; in experiment [6] (setting [10]), 104%. For the same molecule, in experiment [2], the Her2 level was 100% (inactive). The differential viability (reversal) in experiment [6] (H69AR cells + 2 uM doxorubicin) is 8.3% (inactive). Also, the inhibition is 0.53% (inactive) in experiment [7] and -2.9% (inactive) in experiment [8].
Consider `Cc1ccc(S(=O)(=O)NCCNC(=O)C2CCCNC2=O)cc1` (stereo not given), for which the viability was 93.5% in experiment [1]; 93.5% (inactive) in experiment [3]; 103% (inactive) in experiment [4]; 105% (inactive) in experiment [5]; 92.9% in experiment [6] (setting [9]); 105% in experiment [6] (setting [10]). Also, the Her2 level in experiment [2] is 86.5% (inactive). The differential viability (reversal) in experiment [6] (H69AR cells + 2 uM doxorubicin) was 12% (inactive). For the same molecule, the results for the inhibition in experiment [7] and in experiment [8] were -4.67% (inactive) and 1.8% (inactive), respectively.
On to `NS(=O)(=O)c1ccc(NC(=O)N[C@@H](Cc2ccccc2)C(=O)O)cc1`, for which the viability in experiment [1] was 82.5%; in experiment [3], 82.5% (inactive); in experiment [4], 95.6% (inactive); in experiment [5], 97.6% (inactive); in experiment [6] (setting [9]), 92.6%; in experiment [6] (setting [10]) it was 97.6%. Besides, in experiment [2], the Her2 level is 95.5% (inactive). The differential viability (reversal) in experiment [6] (H69AR cells + 2 uM doxorubicin) was 5% (inactive). In addition, the inhibition in experiment [7] was -3.73% (inactive); in experiment [8], 4.52% (inactive).
Consider `O=C(CN1CCN(c2nc(-c3ccccc3)cs2)CC1)Nc1ccc2c(c1)OCO2`, for which the viability is 90.5% in experiment [1]; 90.5% (inactive) in experiment [3]; 89.9% (inactive) in experiment [4]; 101% (inactive) in experiment [5]; 95.5% in experiment [6] (setting [9]); 101% in experiment [6] (setting [10]). Moreover, in experiment [2], the Her2 level is 99% (inactive). Moreover, in experiment [6] (H69AR cells + 2 uM doxorubicin), the differential viability (reversal) is 5.71% (inactive). Also, the inhibition was -3.87% (inactive) in experiment [7] and -7.1% (inactive) in experiment [8].
Regarding `C=CCn1c(SCc2ccc3nonc3c2)nnc1-c1cccs1`, the viability in experiment [1] was 84%; in experiment [3] it was 84% (inactive); in experiment [4] it was 85.8% (inactive); in experiment [5], 87.3% (inactive); in experiment [6] (setting [9]) it was 84.7%; in experiment [6] (setting [10]) it was 87.3%. Besides, the Her2 level in experiment [2] was 79.5% (inactive). Further, the differential viability (reversal) in experiment [6] (H69AR cells + 2 uM doxorubicin) was 2.61% (inactive). Besides, the inhibition is -5.47% (inactive) in experiment [7] and 0.98% (inactive) in experiment [8].
As to `CCn1c(CSc2ncccn2)nnc1SCC(=O)N1c2ccccc2CC1C` (stereo not given), the viability in experiment [1] was 96%; in experiment [3], 96% (inactive); in experiment [4] it was 87.5% (inactive); in experiment [5] it was 96.3% (inactive); in experiment [6] (setting [9]), 84.3%; in experiment [6] (setting [10]) it was 96.3%. For the same molecule, the Her2 level in experiment [2] was 87.5% (inactive). Further, the differential viability (reversal) in experiment [6] (H69AR cells + 2 uM doxorubicin) is 11.9% (inactive). The values for the inhibition in experiment [7] and in experiment [8] were -5.73% (inactive) and 5.41% (inactive), respectively.
Regarding `CN1CCN(C(=O)c2cnn3c(C(F)F)cc(C4CC4)nc23)CC1`, the viability was 95% in experiment [1]; 95% (inactive) in experiment [3]; 103% (inactive) in experiment [4]; 94.4% (inactive) in experiment [5]; 85.1% in experiment [6] (setting [9]); 94.4% in experiment [6] (setting [10]). For the same molecule, the Her2 level in experiment [2] is 88.5% (inactive). The differential viability (reversal) in experiment [6] (H69AR cells + 2 uM doxorubicin) is 9.3% (inactive). For the same molecule, the inhibition was -2.63% (inactive) in experiment [7] and 3.23% (inactive) in experiment [8].
Consider `Cc1ccc(C)c(-n2c(Cc3cc(=O)[nH]c(=O)[nH]3)nnc2SCC(=O)NCc2ccco2)c1`, for which the viability in experiment [1] is 131%; in experiment [3] it was 131% (inactive); in experiment [4] it was 100% (inactive); in experiment [5], 102% (inactive); in experiment [6] (setting [9]), 89%; in experiment [6] (setting [10]), 102%. Further, the Her2 level in experiment [2] is 142% (inactive). The differential viability (reversal) in experiment [6] (H69AR cells + 2 uM doxorubicin) was 13.3% (inactive). Besides, the inhibition was -6% (inactive) in experiment [7] and -5% (inactive) in experiment [8].
In the case of `Cc1ccc(C2CC(c3cccc(Br)c3)Nc3nnnn32)cc1` (stereo not given), the viability is 92.5% in experiment [1]; 92.5% (inactive) in experiment [3]; 56.7% (inactive) in experiment [4]; 91.7% (inactive) in experiment [5]; 85% in experiment [6] (setting [9]); 91.7% in experiment [6] (setting [10]). Moreover, the Her2 level in experiment [2] was 79.5% (inactive). Moreover, the differential viability (reversal) in experiment [6] (H69AR cells + 2 uM doxorubicin) is 6.65% (inactive). The inhibition in experiment [7] is -2.11% (inactive); in experiment [8] it was 0.16% (inactive).
